Results: ChEMBL document CHEMBL3621107, “Ring fusion strategy for synthesis and lead optimization of sulfur-substituted anthra[1,2-c][1,2,5]thiadiazole-6,11-dione derivatives as promising scaffold of antitumor agents” (Eur J Med Chem, 2015)

How the values were obtained:
Type in all cases: functional
MOLT-4 = experiment: Cytotoxicity against human MOLT4 cells after 48 hrs by SRB assay; settings: MOLT-4, 48 h
Method in brief: (§1)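 Second-stage NCI-60 panel run by the NCI Developmental Therapeutics Program, covering nine tumour subpanels. Five concentrations were tested: 0.01, 0.1, 1, 10 and 100 μM. Percentage growth at each level was plotted against log10 drug concentration. GI50, TGI and LC50 were read from these dose-response curves. Subpanel MID values were divided into the full-panel MID to give selectivity ratios.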

SR = experiment: Cytotoxicity against human SR cells after 48 hrs by SRB assay
Method in brief: (§2)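 NCI-60 five-dose study run by NCI DTP at 0.01, 0.1, 1, 10 and 100 µM. Percentage growth at each level was plotted against log10 concentration for each line, and GI50, TGI and LC50 were read from the dose-response curves.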

NCI-H23 = experiment: Cytotoxicity against human NCI-H23 cells after 48 hrs by SRB assay; settings: NCI-H23, 48 h; method in brief: as §1
NCI-H460 = experiment: Cytotoxicity against human NCI-H460 cells after 48 hrs by SRB assay; settings: NCI-H460, 48 h; method in brief: as §1
HCC 2998 = experiment: Cytotoxicity against human HCC2998 cells after 48 hrs by SRB assay; settings: HCC 2998, 48 h
Method in brief: (§3)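 NCI-60 human tumour cell panel screen, second stage, run by the NCI Developmental Therapeutics Program. Compounds were tested at five concentrations (0.01, 0.1, 1, 10 and 100 μM). Percentage growth was plotted against log10 concentration for each cell line. GI50, TGI and LC50 were taken from these dose-response curves.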

HT-29 = experiment: Cytotoxicity against human HT-29 cells after 48 hrs by SRB assay; settings: HT-29, 48 h; method in brief: as §3
KM12 = experiment: Cytotoxicity against human KM12 cells after 48 hrs by SRB assay; settings: KM12, 48 h; method in brief: as §3
SW-620 = experiment: Cytotoxicity against human SW620 cells after 48 hrs by SRB assay; settings: SW-620, 48 h; method in brief: as §2
SNB-19 = experiment: Cytotoxicity against human SNB19 cells after 48 hrs by SRB assay; settings: SNB-19, 48 h; method in brief: as §1
U-251 = experiment: Cytotoxicity against human U251 cells after 48 hrs by SRB assay; settings: U-251, 48 h; method in brief: as §2
LOX IMVI = experiment: Cytotoxicity against human LOXIMVI cells after 48 hrs by SRB assay; method in brief: as §3
Malme-3M = experiment: Cytotoxicity against human MALME-3M cells after 48 hrs by SRB assay; method in brief: as §3
MDA-MB-435 = experiment: Cytotoxicity against human MDA-MB-435 cells after 48 hrs by SRB assay; settings: MDA-MB-435, 48 h; method in brief: as §1
SK-MEL-5 = experiment: Cytotoxicity against human SK-MEL-5 cells after 48 hrs by SRB assay; settings: SK-MEL-5, 48 h; method in brief: as §1
UACC-257 = experiment: Cytotoxicity against human UACC257 cells after 48 hrs by SRB assay; settings: UACC-257, 48 h; method in brief: as §2
IGROV-1 = experiment: Cytotoxicity against human IGROV1 cells after 48 hrs by SRB assay; settings: IGROV-1, 48 h; method in brief: as §3
ACHN = experiment: Cytotoxicity against human ACHN cells after 48 hrs by SRB assay; method in brief: as §3
CAKI-1 = experiment: Cytotoxicity against human Caki1 cells after 48 hrs by SRB assay; settings: CAKI-1, 48 h; method in brief: as §3
RXF 393 = experiment: Cytotoxicity against human RXF393 cells after 48 hrs by SRB assay; settings: RXF 393, 48 h; method in brief: as §1
SN12C = experiment: Cytotoxicity against human SN12C cells after 48 hrs by SRB assay; method in brief: as §1
TK-10 = experiment: Cytotoxicity against human TK10 cells after 48 hrs by SRB assay; settings: TK-10, 48 h; method in brief: as §2
UO-31 = experiment: Cytotoxicity against human UO31 cells after 48 hrs by SRB assay; settings: UO-31, 48 h; method in brief: as §2
DU-145 = experiment: Cytotoxicity against human DU145 cells after 48 hrs by SRB assay; settings: DU-145, 48 h; method in brief: as §3
MDA-MB-231 = experiment: Cytotoxicity against human MDA-MB-231 cells after 48 hrs by SRB assay; settings: MDA-MB-231, 48 h; method in brief: as §1
[1] = Cytotoxicity against human Hs578T cells after 48 hrs by SRB assay; settings: Hs-578T; method in brief: as §3
T47D = experiment: Cytotoxicity against human T47D cells after 48 hrs by SRB assay; method in brief: as §2
MDA-MB-468 = experiment: Cytotoxicity against human MDA-MB-468 cells after 48 hrs by SRB assay; settings: MDA-MB-468, 48 h; method in brief: as §1
[2] = Cytotoxicity against human non-small cell lung cancer cells assessed as growth inhibition after 48 hrs by SRB assay; settings: Cancer cell lines
Method in brief: (§4)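 Values come from the NCI-60 five-dose panel (0.01–100 µM). The subpanel MID is the mean GI50 over the lines of that tumour subpanel. The selectivity ratio is the full-panel MID divided by the subpanel MID; 3–6 is rated moderate and >6 high.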

[3] = Cytotoxicity against human renal cancer cells assessed as growth inhibition after 48 hrs by SRB assay; settings: Cancer cell lines; method in brief: as §4
[4] = Cytotoxicity against human prostate cancer cells assessed as growth inhibition after 48 hrs by SRB assay; settings: Cancer cell lines; method in brief: as §4
[5] = Cytotoxicity against human breast cancer cells assessed as growth inhibition after 48 hrs by SRB assay; settings: Cancer cell lines; method in brief: as §4
[6] = read-out: LC50 (the source's name)

SMILES: O=C1c2ccccc2C(=O)c2c1cc(Sc1ccc(F)cc1F)c1nsnc21
- GI50 (MOLT-4): 1.11 µM
- LC50 (MOLT-4): > 100 µM
- TGI (MOLT-4): 5.46 µM
- GI50 (SR): 2.97 µM
- LC50 (SR): 52.7 µM
- TGI (SR): 9.06 µM
- GI50 (NCI-H23): 1.88 µM
- LC50 (NCI-H23): 43.1 µM
- TGI (NCI-H23): 6.99 µM
- GI50 (NCI-H460): 25.9 µM
- LC50 (concentration killing 50% of cells) (NCI-H460): > 100 µM
- TGI (NCI-H460): > 100 µM
- GI50 (HCC 2998): 11.3 µM
- LC50 (HCC 2998): 56.4 µM
- TGI (HCC 2998): 25.3 µM
- GI50 (HT-29): 8.72 µM
- LC50 (HT-29): > 100 µM
- TGI (HT-29): 36.3 µM
- GI50 (KM12): 9.91 µM
- LC50 (concentration killing 50% of cells) (KM12): > 100 µM
- TGI (KM12): 77.3 µM
- GI50 (SW-620): 3.99 µM
- LC50 (50% lethal concentration) (SW-620): 69.5 µM
- TGI (SW-620): 16.3 µM
- GI50 (SNB-19): 13.9 µM
- LC50 (SNB-19): 68.6 µM
- TGI (SNB-19): 30.9 µM
- GI50 (U-251): 1.9 µM
- LC50 (U-251): 9.94 µM
- TGI (U-251): 4.35 µM
- GI50 (LOX IMVI): 1.21 µM
- TGI (LOX IMVI): 2.64 µM
- CC50 (LOX IMVI; [6]): 5.77 µM
- GI50 (Malme-3M): 3.26 µM
- LC50 (Malme-3M): 41.7 µM
- TGI (Malme-3M): 8.65 µM
- GI50 (MDA-MB-435): 1.94 µM
- LC50 (MDA-MB-435): 7.07 µM
- TGI (MDA-MB-435): 3.7 µM
- GI50 (SK-MEL-5): 1.41 µM
- LC50 (SK-MEL-5): 5.72 µM
- TGI (SK-MEL-5): 2.84 µM
- GI50 (UACC-257): 1.59 µM
- LC50 (UACC-257): 18 µM
- TGI (UACC-257): 4.64 µM
- GI50 (IGROV-1): 2.93 µM
- LC50 (IGROV-1): 46.6 µM
- TGI (IGROV-1): 10.2 µM
- GI50 (ACHN): 1.85 µM
- LC50 (ACHN): 7.14 µM
- TGI (ACHN): 3.63 µM
- GI50 (CAKI-1): 2.51 µM
- LC50 (concentration causing 50% net cell kill) (CAKI-1): > 100 µM
- TGI (CAKI-1): 7.04 µM
- GI50 (RXF 393): 2.02 µM
- LC50 (concentration killing 50% of cells) (RXF 393): 6.67 µM
- TGI (RXF 393): 3.69 µM
- GI50 (SN12C): 1.64 µM
- TGI (SN12C): 4.96 µM
- CC50 (SN12C; [6]): 19.4 µM
- GI50 (TK-10): 5.07 µM
- LC50 (concentration killing 50% of cells) (TK-10): 38.6 µM
- TGI (TK-10): 14.1 µM
- GI50 (UO-31): 3.03 µM
- LC50 (UO-31): 42.6 µM
- TGI (UO-31): 15 µM
- GI50 (DU-145): 6.3 µM
- LC50 (DU-145): 45 µM
- TGI (DU-145): 18.7 µM
- GI50 (MDA-MB-231): 1.2 µM
- LC50 (concentration killing 50% of cells) (MDA-MB-231): 12.9 µM
- TGI (MDA-MB-231): 3.61 µM
- GI50 [1]: 2.81 µM
- LC50 [1]: > 100 µM
- TGI [1]: > 100 µM
- GI50 (T47D): 0.86 µM
- LC50 (concentration killing 50% of cells) (T47D): 7.02 µM
- TGI (T47D): 2.57 µM
- GI50 (MDA-MB-468): 0.45 µM
- LC50 (MDA-MB-468): 4.19 µM
- TGI (MDA-MB-468): 1.52 µM
- GI50 [2]: 19 µM
- GI50 [3]: 2.53 µM
- GI50 [4]: 4.13 µM
- GI50 [5]: 1.77 µM
